Results from different studies.
Each line is one published result; the experiments were not run side by side.
Target: Cyclin-dependent kinase 8 (CDK8, Homo sapiens, UniProt P49336)

| SMILES | read-out | method | tested at | remaining binding [%] |
| --- | --- | --- | --- | --- |
| O=C(Nc1c[nH]nc1C(=O)NC1CCNCC1)c1cc(F)cc(F)c1 | binding | competition with immobilised ligand | 1 µM | 97 |
| O=C(c1ccc(Nc2ncc(Cl)c(-c3cc4ccccc4s3)n2)cc1)N1CCC(N2CCCC2)CC1 | binding | competition with immobilised ligand | 1 µM | 100 |
| F[C@@H]1CCN(c2nccc(-c3cnn4ncccc34)n2)C1 | binding |  | 1 µM | 100 |
| FC(F)(F)Oc1cccc(-c2cnc3ccc(-c4ccncc4)nn23)c1 | cell-free assay | competition with immobilised ligand | 5 µM | 12 |
| O=C(NCCCN1CCOCC1)c1ccc(Nc2ncc(Cl)c(-c3ccc(Cl)s3)n2)cc1 | binding | competition with immobilised ligand | 1 µM | 100 |
| O=C(NS(=O)(=O)c1ccc(NCC2CCOCC2)c([N+](=O)[O-])c1)c1ccc(N2CCN(Cc3ccc(C(F)(F)F)cc3-c3ccc(Cl)cc3)CC2)cc1Oc1cnc2[nH]ccc2c1 | cell-free assay | competition with immobilised ligand | 1 µM | 100 |
| c1cncc(-c2cccc(Nc3nccc(NC4CCCCC4)n3)c2)c1 | binding | competition with immobilised ligand | 10 µM | 66 |
| Cc1cc(NC(=O)c2cccc(S(F)(F)(F)(F)F)c2)cc(-n2ccn3nc(-c4cccnc4)cc23)c1 | cell-free assay | competition with immobilised ligand | 1 µM | 86.2 |
| CN(CCCC(F)(F)F)c1nccc(-c2cnn3ncccc23)n1 | binding |  | 1 µM | 100 |
| C[C@@]1(Cc2ccc(C#N)cc2)C(=O)N(c2cc(Cl)cc(Cl)c2)c2ncc(C(=O)NC3(c4nc(C5CCC5)no4)CC3)n21 | cell-free assay | competition with immobilised ligand | 1 µM | 100 |
| N[C@@H]1CCN(c2nccc(-c3cnn4ncccc34)n2)C1 | binding |  | 1 µM | 100 |
| O=C1NC(c2ccccn2)Sc2ccccc21 (centres unmarked) | cell-free assay | competition with immobilised ligand | 1 µM | 78 |
| COc1ncc2cc3ccccc3nc2c1C#N | cell-free assay | competition with immobilised ligand | 5 µM | 100 |
| O=C(c1ccc(Nc2ncc(Cl)c(-c3ccc(Cl)s3)n2)cc1)N1CCC(N2CCCC2)CC1 | binding | competition with immobilised ligand | 1 µM | 100 |
| Cc1cnn2ncc(-c3ccnc(N(C)C)n3)c2c1 | binding |  | 1 µM | 93 |
| CCOCCn1cc(C(=O)Nc2ccc(-n3nc(-c4cccnc4)cc3C(F)(F)F)cn2)ccc1=O | cell-free assay | competition with immobilised ligand | 1 µM | 100 |
| C[C@H]1CCN(c2nccc(-c3cnn4ncccc34)n2)C1 | binding |  | 1 µM | 100 |
| COc1cnc(Nc2cccc(S(N)(=O)=O)c2)nc1N1CCN(c2ccccc2)CC1 | binding | competition with immobilised ligand | 1 µM | 95 |
| CC1CCCN1c1nccc(-c2cnn3ncccc23)n1 (centres unmarked) | binding |  | 1 µM | 100 |
| CC(=O)C1=C(C)N(c2cccc(C(F)(F)F)c2)C(=O)N[C@@H]1c1ccc(C#N)nc1 | cell-free assay | competition with immobilised ligand | 1 µM | 65.3 |
